In ChEMBL document CHEMBL5356993, “Novel pyrazolo[3,4-d]pyrimidine derivatives: design, synthesis, anticancer evaluation, VEGFR-2 inhibition, and antiangiogenic activity” (RSC Med Chem, 2023):

System: NCI-H23
Test: Antiproliferative activity against human NCI-H23 cells assessed as cell growth inhibition at 10 uM incubated for 48 hrs by SRB assay relative to control
Assay type: functional
Conditions: read-out: GI

Compound | inhibition of growth at 10 µM
Cc1nc2c(cnn2-c2ccccc2)c(=O)n1-c1ccc(N)cc1 | 40.1%
Cc1nc2c(cnn2-c2ccccc2)c(=O)n1-c1ccc(NC(=O)c2ccc([N+](=O)[O-])cc2)cc1 | 50.6%

System: 786-0
Test: Antiproliferative activity against human 786-0 cells assessed as cell growth inhibition at 10 uM incubated for 48 hrs by SRB assay relative to control
Assay type: functional
Conditions: read-out: GI

Compound | inhibition of growth at 10 µM
Cc1nc2c(cnn2-c2ccccc2)c(=O)n1-c1ccc(N)cc1 | < 15%
Cc1nc2c(cnn2-c2ccccc2)c(=O)n1-c1ccc(NC(=O)c2ccc([N+](=O)[O-])cc2)cc1 | 16.3%

System: EKVX
Test: Antiproliferative activity against human EKVX cells assessed as cell growth inhibition at 10 uM incubated for 48 hrs by SRB assay relative to control
Assay type: functional
Conditions: read-out: GI

Compound | inhibition of growth at 10 µM
Cc1nc2c(cnn2-c2ccccc2)c(=O)n1-c1ccc(N)cc1 | 63.3%
Cc1nc2c(cnn2-c2ccccc2)c(=O)n1-c1ccc(NC(=O)c2ccc([N+](=O)[O-])cc2)cc1 | 69.3%

System: CCRF-CEM
Test: Antiproliferative activity against human CCRF-CEM cells assessed as cell growth inhibition at 10 uM incubated for 48 hrs by SRB assay relative to control
Assay type: functional
Conditions: read-out: GI
Summary of the method: (§1)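 Cells plated in 96-well plates at […] cells/well and preincubated 24 h at 37 °C, 5% CO2. Time-zero plates were TCA-fixed. Compound was diluted in medium with 50 µg/mL gentamicin and cells exposed for 48 h. Adherent cells fixed with 10% final TCA; suspension cells with 16% final TCA. Plates stained with 0.4% SRB in 1% acetic acid, dye solubilized in 10 mM Trizma, absorbance read at 515 nm. Percent growth calculated against time-zero and control.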

Compound | inhibition of growth at 10 µM
Cc1nc2c(cnn2-c2ccccc2)c(=O)n1-c1ccc(N)cc1 | 21%
Cc1nc2c(cnn2-c2ccccc2)c(=O)n1-c1ccc(NC(=O)c2ccc([N+](=O)[O-])cc2)cc1 | 52.5%

System: SW-620
Test: Antiproliferative activity against human SW620 cells assessed as cell growth inhibition at 10 uM incubated for 48 hrs by SRB assay relative to control
Assay type: functional
Conditions: read-out: GI
Summary of the method: (§2)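 Cells pre-incubated 24 h at 37°C, 5% CO2, then exposed to compound (DMSO stock diluted in medium with 50 µg/mL gentamicin) for 48 h. Adherent cells fixed with cold TCA (final 10%, 60 min, 4°C); suspension cells fixed with 16% TCA final. Stained with 0.4% SRB in 1% acetic acid for 10 min, dye solubilized in 10 mM Trizma base, absorbance read at 515 nm. Growth calculated against time-zero and untreated control plates.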

Compound | inhibition of growth at 10 µM
Cc1nc2c(cnn2-c2ccccc2)c(=O)n1-c1ccc(N)cc1 | < 15%
Cc1nc2c(cnn2-c2ccccc2)c(=O)n1-c1ccc(NC(=O)c2ccc([N+](=O)[O-])cc2)cc1 | < 15%

System: A498
Test: Antiproliferative activity against human A498 cells assessed as cell growth inhibition at 10 uM incubated for 48 hrs by SRB assay relative to control
Assay type: functional
Conditions: read-out: GI
Summary of the method: as §1

Compound | inhibition of growth at 10 µM
Cc1nc2c(cnn2-c2ccccc2)c(=O)n1-c1ccc(N)cc1 | 16.8%
Cc1nc2c(cnn2-c2ccccc2)c(=O)n1-c1ccc(NC(=O)c2ccc([N+](=O)[O-])cc2)cc1 | 19.6%

System: NCI-H522
Test: Antiproliferative activity against human NCI-H522 cells assessed as cell growth inhibition at 10 uM incubated for 48 hrs by SRB assay relative to control
Assay type: functional
Conditions: read-out: GI
Summary of the method: as §1

Compound | inhibition of growth at 10 µM
Cc1nc2c(cnn2-c2ccccc2)c(=O)n1-c1ccc(N)cc1 | < 15%
Cc1nc2c(cnn2-c2ccccc2)c(=O)n1-c1ccc(NC(=O)c2ccc([N+](=O)[O-])cc2)cc1 | 38.9%

System: NCI-H460
Test: Antiproliferative activity against human NCI-H460 cells assessed as cell growth inhibition at 10 uM incubated for 48 hrs by SRB assay relative to control
Assay type: functional
Conditions: read-out: GI

Compound | inhibition of growth at 10 µM
Cc1nc2c(cnn2-c2ccccc2)c(=O)n1-c1ccc(N)cc1 | 16.8%
Cc1nc2c(cnn2-c2ccccc2)c(=O)n1-c1ccc(NC(=O)c2ccc([N+](=O)[O-])cc2)cc1 | 26.4%

System: M14
Test: Antiproliferative activity against human M14 cells assessed as cell growth inhibition at 10 uM incubated for 48 hrs by SRB assay relative to control
Assay type: functional
Conditions: read-out: GI
Summary of the method: as §1

Compound | inhibition of growth at 10 µM
Cc1nc2c(cnn2-c2ccccc2)c(=O)n1-c1ccc(N)cc1 | < 15%
Cc1nc2c(cnn2-c2ccccc2)c(=O)n1-c1ccc(NC(=O)c2ccc([N+](=O)[O-])cc2)cc1 | 24.6%

System: SK-MEL-5
Test: Antiproliferative activity against human SK-MEL-5 cells assessed as cell growth inhibition at 10 uM incubated for 48 hrs by SRB assay relative to control
Assay type: functional
Conditions: read-out: GI
Summary of the method: as §1

Compound | inhibition of growth at 10 µM
Cc1nc2c(cnn2-c2ccccc2)c(=O)n1-c1ccc(N)cc1 | 66.8%
Cc1nc2c(cnn2-c2ccccc2)c(=O)n1-c1ccc(NC(=O)c2ccc([N+](=O)[O-])cc2)cc1 | 82.4%

System: LOX IMVI
Test: Antiproliferative activity against human LOX IMVI cells assessed as cell growth inhibition at 10 uM incubated for 48 hrs by SRB assay relative to control
Assay type: functional
Conditions: read-out: GI

Compound | inhibition of growth at 10 µM
Cc1nc2c(cnn2-c2ccccc2)c(=O)n1-c1ccc(N)cc1 | 18.5%
Cc1nc2c(cnn2-c2ccccc2)c(=O)n1-c1ccc(NC(=O)c2ccc([N+](=O)[O-])cc2)cc1 | 34.1%

System: MDA-MB-435
Test: Antiproliferative activity against human MDA-MB-435 cells assessed as cell growth inhibition at 10 uM incubated for 48 hrs by SRB assay relative to control
Assay type: functional
Conditions: read-out: GI

Compound | inhibition of growth at 10 µM
Cc1nc2c(cnn2-c2ccccc2)c(=O)n1-c1ccc(N)cc1 | 22.9%
Cc1nc2c(cnn2-c2ccccc2)c(=O)n1-c1ccc(NC(=O)c2ccc([N+](=O)[O-])cc2)cc1 | 33.6%

System: HCT-15
Test: Antiproliferative activity against human HCT-15 cells assessed as cell growth inhibition at 10 uM incubated for 48 hrs by SRB assay relative to control
Assay type: functional
Conditions: read-out: GI

Compound | inhibition of growth at 10 µM
Cc1nc2c(cnn2-c2ccccc2)c(=O)n1-c1ccc(N)cc1 | < 15%
Cc1nc2c(cnn2-c2ccccc2)c(=O)n1-c1ccc(NC(=O)c2ccc([N+](=O)[O-])cc2)cc1 | 28.6%

System: TK-10
Test: Antiproliferative activity against human TK-10 cells assessed as cell growth inhibition at 10 uM incubated for 48 hrs by SRB assay relative to control
Assay type: functional
Conditions: read-out: GI
Summary of the method: as §2

Compound | inhibition of growth at 10 µM
Cc1nc2c(cnn2-c2ccccc2)c(=O)n1-c1ccc(N)cc1 | 21.8%
Cc1nc2c(cnn2-c2ccccc2)c(=O)n1-c1ccc(NC(=O)c2ccc([N+](=O)[O-])cc2)cc1 | 31.5%

System: HOP-62
Test: Antiproliferative activity against human HOP-62 cells assessed as cell growth inhibition at 10 uM incubated for 48 hrs by SRB assay relative to control
Assay type: functional
Conditions: read-out: GI

Compound | inhibition of growth at 10 µM
Cc1nc2c(cnn2-c2ccccc2)c(=O)n1-c1ccc(N)cc1 | 16.2%
Cc1nc2c(cnn2-c2ccccc2)c(=O)n1-c1ccc(NC(=O)c2ccc([N+](=O)[O-])cc2)cc1 | < 15%

System: OVCAR-4
Test: Antiproliferative activity against human OVCAR-4 cells assessed as cell growth inhibition at 10 uM incubated for 48 hrs by SRB assay relative to control
Assay type: functional
Conditions: read-out: GI

Compound | inhibition of growth at 10 µM
Cc1nc2c(cnn2-c2ccccc2)c(=O)n1-c1ccc(N)cc1 | 48.7%
Cc1nc2c(cnn2-c2ccccc2)c(=O)n1-c1ccc(NC(=O)c2ccc([N+](=O)[O-])cc2)cc1 | 48.2%

System: T47D
Test: Antiproliferative activity against human T47D cells assessed as cell growth inhibition at 10 uM incubated for 48 hrs by SRB assay relative to control
Assay type: functional
Conditions: read-out: GI
Summary of the method: as §2

Compound | inhibition of growth at 10 µM
Cc1nc2c(cnn2-c2ccccc2)c(=O)n1-c1ccc(N)cc1 | 64.9%
Cc1nc2c(cnn2-c2ccccc2)c(=O)n1-c1ccc(NC(=O)c2ccc([N+](=O)[O-])cc2)cc1 | 66.5%

System: HL-60(TB)
Test: Antiproliferative activity against human HL-60(TB) cells assessed as cell growth inhibition at 10 uM incubated for 48 hrs by SRB assay relative to control
Assay type: functional
Conditions: read-out: GI
Summary of the method: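 Cells were plated at […] cells/well and preincubated 24 h at 37°C, 5% CO2, with time-zero plates TCA-fixed. Compound was diluted from DMSO stock in medium with 50 µg/mL gentamicin, then exposed for 48 h. Settled suspension cells were fixed with 80% TCA (final 16%), stained with 0.4% SRB and solubilized in 10 mM Trizma, A515. Growth was taken relative to Tz and control.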

Compound | inhibition of growth at 10 µM
Cc1nc2c(cnn2-c2ccccc2)c(=O)n1-c1ccc(N)cc1 | < 15%
Cc1nc2c(cnn2-c2ccccc2)c(=O)n1-c1ccc(NC(=O)c2ccc([N+](=O)[O-])cc2)cc1 | 54%

System: HCT-116
Test: Antiproliferative activity against human HCT-116 cells assessed as cell growth inhibition at 10 uM incubated for 48 hrs by SRB assay relative to control
Assay type: functional
Conditions: read-out: GI

Compound | inhibition of growth at 10 µM
Cc1nc2c(cnn2-c2ccccc2)c(=O)n1-c1ccc(N)cc1 | 25.9%
Cc1nc2c(cnn2-c2ccccc2)c(=O)n1-c1ccc(NC(=O)c2ccc([N+](=O)[O-])cc2)cc1 | 55.6%

System: UACC-62
Test: Antiproliferative activity against human UACC-62 cells assessed as cell growth inhibition at 10 uM incubated for 48 hrs by SRB assay relative to control
Assay type: functional
Conditions: read-out: GI
Summary of the method: as §2

Compound | inhibition of growth at 10 µM
Cc1nc2c(cnn2-c2ccccc2)c(=O)n1-c1ccc(N)cc1 | 34.5%
Cc1nc2c(cnn2-c2ccccc2)c(=O)n1-c1ccc(NC(=O)c2ccc([N+](=O)[O-])cc2)cc1 | 39.6%

System: HCC 2998
Test: Antiproliferative activity against human HCC 2998 cells assessed as cell growth inhibition at 10 uM incubated for 48 hrs by SRB assay relative to control
Assay type: functional
Conditions: read-out: GI

Compound | inhibition of growth at 10 µM
Cc1nc2c(cnn2-c2ccccc2)c(=O)n1-c1ccc(N)cc1 | < 15%
Cc1nc2c(cnn2-c2ccccc2)c(=O)n1-c1ccc(NC(=O)c2ccc([N+](=O)[O-])cc2)cc1 | < 15%

System: SF-539
Test: Antiproliferative activity against human SF-539 cells assessed as cell growth inhibition at 10 uM incubated for 48 hrs by SRB assay relative to control
Assay type: functional
Conditions: read-out: GI
Summary of the method: as §1

Compound | inhibition of growth at 10 µM
Cc1nc2c(cnn2-c2ccccc2)c(=O)n1-c1ccc(N)cc1 | 19.4%
Cc1nc2c(cnn2-c2ccccc2)c(=O)n1-c1ccc(NC(=O)c2ccc([N+](=O)[O-])cc2)cc1 | 18.7%

System: K562
Test: Antiproliferative activity against human K562 cells assessed as cell growth inhibition at 10 uM incubated for 48 hrs by SRB assay relative to control
Assay type: functional
Conditions: read-out: GI

Compound | inhibition of growth at 10 µM
Cc1nc2c(cnn2-c2ccccc2)c(=O)n1-c1ccc(N)cc1 | 52.1%
Cc1nc2c(cnn2-c2ccccc2)c(=O)n1-c1ccc(NC(=O)c2ccc([N+](=O)[O-])cc2)cc1 | 68.8%
